High-throughput results as filed in PubChem.
Sampled rows, rich in hits. Any-hit rate of the full collection: about 1.8%.
APJ antagonist – APJ receptor antagonism; P35414; CHO-K1 APJ beta-arrestin complementation, luminescence; inhibition, % at 20 µM; 0.32% of 330,000 active; AID 2521;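 active = inhibition above about 40% at 20 µM, limit read from the data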;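 also: cells challenged with 10 nM apelin-13 agonist together with compound; plate controls were apelin-13 plus DMSO wells for no effect and DMSO wells lacking apelin-13 for full effect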
CCR6 antagonist – antagonists of human CCR6 receptor | CHO-K1 CCR6 PathHunter beta-arrestin, luminescence, CCL20-stimulated | P51684 | inhibition, % at 20 µM | 0.49% of 340,000 active;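 active = compounds whose inhibition of the agonist-driven luminescence signal at 20 µM reaches about 50%, limit read from the data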;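 also: cells stimulated with CCL20 at 14 nM final; plate controls were DMSO with CCL20 for no effect and DMSO without agonist for full effect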
EBI2 block – blocks human EBI2 receptor beta-arrestin signaling. inhibition, % at 5 µM. 0.81% of 360,000 active. EBI2 beta-arrestin recruitment, luminescence, 7a,25-OHC stimulated. AID 651636. P32249; in the data active = inhibition above about 38%;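 also: enzyme fragment complementation signal reports receptor beta-arrestin coupling in cells; 0% = agonist plus DMSO wells and 100% = wells without agonist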
Target sequence (P32249 whole entry, looked up, the tested form may be a part): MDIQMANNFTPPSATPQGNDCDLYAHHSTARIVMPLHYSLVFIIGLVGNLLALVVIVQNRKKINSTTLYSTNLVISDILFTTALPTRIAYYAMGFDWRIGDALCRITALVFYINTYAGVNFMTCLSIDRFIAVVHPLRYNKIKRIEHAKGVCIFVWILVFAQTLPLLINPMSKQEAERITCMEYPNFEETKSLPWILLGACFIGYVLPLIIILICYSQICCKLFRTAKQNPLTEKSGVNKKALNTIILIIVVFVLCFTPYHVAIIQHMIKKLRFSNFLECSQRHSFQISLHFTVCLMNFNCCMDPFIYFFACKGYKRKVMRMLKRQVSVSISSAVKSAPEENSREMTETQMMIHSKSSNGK
APJ agonist – agonists of human APJ apelin receptor; 0.11% of 330,000 active; CHO-K1 APJ PathHunter beta-arrestin, luminescence; 0% DMSO wells, 100% apelin; activation, % at 20 µM; P35414;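 active = activation more than six SD over the plate average, tested at 20 µM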;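 also: 0% = DMSO alone and 100% = apelin-13 at 10 nM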
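Assay system: CHO-K1 cells stably expressing ProLink-tagged human APJ and arrestin–beta-gal acceptor. Compound dosing: 20 µM single point, 1% DMSO. Times: 16-18 h seeding, 90 min dark compound exposure, 60 min detection. Detection: beta-gal luminescence. Evaluation: APJ–arrestin association signal. Controls: negative DMSO alone, positive Apelin-13 at 10 nM.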
CXCR6 inh – inhibitors of human CXCR6 receptor; O00574; CHO-K1 PathHunter CXCR6 beta-arrestin, luminescence; inhibition, % at 20 µM; 0.36% of 360,000 active; AID 602244; in the data active = inhibition above about 34%, passing the limit was not always enough;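 also: antagonist mode with CXCL16 agonist at 10 nM final; 0% = 10 nM CXCL16 with DMSO and 100% = unstimulated wells without agonist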
Target sequence (O00574 whole entry, looked up): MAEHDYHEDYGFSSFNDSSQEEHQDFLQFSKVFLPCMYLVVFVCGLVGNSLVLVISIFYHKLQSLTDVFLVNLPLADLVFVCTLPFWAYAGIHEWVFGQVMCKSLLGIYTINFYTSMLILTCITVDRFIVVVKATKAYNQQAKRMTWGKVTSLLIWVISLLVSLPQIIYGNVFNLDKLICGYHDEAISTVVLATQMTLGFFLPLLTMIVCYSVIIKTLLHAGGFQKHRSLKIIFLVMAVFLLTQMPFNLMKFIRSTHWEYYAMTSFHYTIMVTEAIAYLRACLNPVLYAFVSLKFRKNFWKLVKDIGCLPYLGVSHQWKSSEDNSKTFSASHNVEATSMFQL
B2AR ag – agonists of human beta-2 adrenergic receptor inducing internalization; P07550; Am2.2-beta2AR cells, FAP receptor internalization, flow cytometry; response, % (no concentration beside the values); 0.43% of 340,000 active; AID 504454;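 active = response above a set limit, near 3 SD of response in nonfluorescent compounds, cut at about 42% in these data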
EBI2 conf – confirmation of human EBI2 receptor antagonists; inhibition, % at 5 µM; EBI2 beta-arrestin luminescence, 7a,25-OHC antagonism; shares compounds with EBI2 block; 29% of 2,400 active;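 active = inhibition of at least 50%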
EBI2 agonist – EBI2 agonism counter-screen. shares compounds with EBI2 block. EBI2-expressing cells, agonist mode, luminescence, 60 min; 0% vehicle, 100% 7α,25-dihydroxycholesterol control. activation, % at 5 µM. 2,400 tested, under 10 active. AID 652000;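 active = activation of at least 50%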
bGal counter – beta-galactosidase inhibition counter-screen; shares compounds with EBI2 block; purified beta-galactosidase, luminescent Galacton Star, 15 min; inhibition, % at 5 µM; 1% of 2,400 active; AID 652176;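 active = replicate-average signal at least 3 plate SD below neutral wells, shown as high inhibition, flagging enzyme-inhibiting false positives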;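 also: 0% = DMSO wells with enzyme and 100% = wells lacking enzyme; higher means stronger loss of beta-gal luminescence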
The depositor's hits bear a star; . = no result given.

SMILES | APJ antagonist | CCR6 antagonist | EBI2 block | APJ agonist | CXCR6 inh | B2AR ag | EBI2 conf | EBI2 agonist | bGal counter
COc1cc(OC)cc(-c2c(Sc3ccccc3)c3cc(-c4cnc(OC)nc4)ccc3n2C)c1 | . | . | 65* | . | 3 | . | 10 | -1 | -6
S=C(NCCCN1CCN(CCCNC(=S)NC2CCCCC2)CC1)NC1CCCCC1 | . | 9 | -7 | . | 6 | -3 | . | . | .
COc1ccc(NC(=O)c2sc(SCc3ccccc3)nc2N)cc1 | 3 | 6 | 88* | -5 | 2 | 7 | 69* | 0 | -12
CCC(=O)c1ccc(OCC(=O)OCC(=O)c2cc(C)n(CC3CCCO3)c2C)cc1 (configuration not stated) | -8 | 11 | 0 | 1 | -1 | -1 | . | . | .
O=C(COc1ccc(Cl)cc1)N1CCN(S(=O)(=O)c2cc(F)ccc2F)CC1 | . | . | 87* | . | -4 | . | 68* | 2 | 5
COc1ccc(OC)c(NC(=O)c2cc(S(=O)(=O)N3CCCC3)cn2C)c1 | -8 | 3 | -8 | -3 | 1 | 2 | . | . | .
O=C(Nc1ccc2c(c1)OCCO2)C(CCc1ccccc1)N1CCN(C/C=C/c2ccccc2)CC1 (configuration not stated) | . | . | 44* | . | 4 | . | 19 | -1 | -7
Cc1cc(C)cc(N2C(=O)c3nccnc3C2=O)c1 | -3 | 6 | -29 | 0 | -5 | -3 | . | . | .
COc1cccc(/C=N/NC(=O)CNC(=O)COc2ccccc2)c1O | -4 | -5 | 5 | 2 | -9 | 8 | . | . | .
COc1ccc(-n2nnnc2C(c2cccc3ccccc23)N2CCN(C/C=C/c3ccccc3)CC2)cc1 (configuration not stated) | . | . | 63* | . | 13 | . | 32 | 1 | 2
O=C(NCCOc1ccc(Cl)cc1)c1cccc(S(=O)(=O)N2CCCC2)c1 | 15 | 15 | 56* | -2 | -6 | 3 | 47 | -1 | -10
COc1ccc(N(CC(=O)NCCSc2ccccc2)S(C)(=O)=O)cc1 | 11 | 4 | 63* | -2 | 3 | -3 | 40 | 0 | -12
O=C(/C=C/c1cccc([N+](=O)[O-])c1)N1CCN(S(=O)(=O)c2cccs2)CC1 | -6 | 7 | 47* | -1 | 1 | 2 | 41 | 0 | 7
COc1ccccc1Cn1c(/C=C/c2ccccc2)nc2ccccc21 | 4 | 17 | 44 | -1 | 21 | -20 | . | . | .
CC(NC(=O)CCCOc1ccc(Cl)cc1)c1ccccc1 (configuration not stated) | 0 | 5 | 44* | 5 | -10 | -6 | 10 | -1 | -11
CCCCc1nnc(NC(=O)c2ccc(OCc3c(C)noc3C)cc2)s1 | 4 | 10 | -14 | 17 | -7 | 5 | . | . | .
CCOC(=O)C1CCCN(C(=O)C(CCSC)NC(=O)COc2ccccc2)C1 (configuration not stated) | 15 | 8 | -7 | -2 | -9 | 2 | . | . | .
O=C(NC1CCC(O)CC1)c1ccc(NS(=O)(=O)c2cccc([N+](=O)[O-])c2)cc1 (configuration not stated) | 3 | 3 | -14 | -1 | -3 | -2 | . | . | .
O=C(c1ccc2ccccc2c1)N1CCN(c2ccc([N+](=O)[O-])c(N3CCOCC3)c2)CC1 | -14 | 7 | 47* | -3 | -3 | 7 | 34 | 0 | 7
COc1ccc(CN2C(=O)C(CC(=O)NCc3cccs3)CC(C(=O)N3CCOCC3)=C2C)cc1 (configuration not stated) | . | . | -2 | . | -6 | . | . | . | .
c1ccc(-c2nc3c4ccccc4ccn3c2CN2CCOCC2)cc1 | -1 | 11 | 3 | -2 | -1 | -11 | . | . | .
COC(=O)c1ccc(CSc2nnc(Nc3ccc(C)cc3)s2)o1 | -30 | 7 | 38* | -2 | -5 | 10 | 48 | 2 | 7
Cc1[nH]c(-c2ccc(F)cc2)cc1C(=O)N1CCN(c2ccc(Cl)cc2)CC1 | 0 | -4 | 73* | 1 | -16 | -2 | 47 | 0 | -6
OCCNc1ncnc2c1sc1nc(N3CCOCC3)c3c(c12)CCC3 | -21 | -9 | -6 | -7 | -1 | -4 | . | . | .
COc1ccc([C@H]2CC(=O)C=C(C#CC(C)(C)C)C2)cc1 | -12 | 14 | 66* | 1 | -18 | 0 | 67* | 0 | -11
SMILES | APJ antagonist | CCR6 antagonist | EBI2 block | APJ agonist | CXCR6 inh | B2AR ag | EBI2 conf | EBI2 agonist | bGal counter
O=C(Nc1ccc(Cl)cc1)N1CCC(c2ccccc2)C1 (configuration not stated) | -6 | 19 | 87* | -1 | 2 | 0 | 55* | -1 | -8
Cc1cc2ccccn2c1C(=O)c1ccc(Cl)cc1 | 4 | 6 | 13 | -5 | 10 | . | . | . | .
O=C(NC1CCCC1)C1CCN(C(=O)c2ccc(-c3ccccc3)cc2)CC1 | 6 | -1 | 49* | -2 | -4 | -2 | 39 | -1 | -9
C#CCOCCOCCOCCNc1nc(N2CCN(C(=O)Cn3cc(CC(C)O)nn3)CC2)nc(N2CCN(C(=O)[C@H](C)n3cc(CCC(=O)O)nn3)CC2)n1 (some centres not stated) | . | 4 | -10 | . | -4 | -3 | . | . | .
COC(=O)c1ccc(NC(=O)COC(=O)COc2cccc3c2OC(C)(C)C3)cc1 | 5 | 2 | -4 | -3 | 0 | 6 | . | . | .
CC(NC(=O)COC(=O)c1ccccc1F)C1CC2CCC1C2 (configuration not stated) | -18 | 13 | 5 | -1 | 6 | -2 | . | . | .
COc1cccc(NC(=O)Cn2c3ccc(OC)cc3c3nc4n(c(=O)c32)CCS4)c1 | -9 | 6 | 57* | 3 | 9 | -8 | 20 | -1 | -7
C(=C\c1ccccc1)/CSc1nnc(-c2ccccc2)n1Cc1ccco1 | -9 | 22 | 22 | -3 | -1 | 16 | . | . | .
Cc1ccc(C)c(N2CCN(C(=O)c3csc4ccccc34)CC2)c1 | 19 | 15 | 48* | -5 | 2 | 2 | 32 | 1 | 3
COC(=O)c1ccc(OCC(=O)NC2CCCCCC2)cc1 | -2 | -4 | 16 | 6 | -8 | 9 | . | . | .
Cc1cccc(Oc2ncc(-c3ccc(Cl)cc3)cn2)c1 | 6 | 1 | 44* | -4 | 0 | 4 | 30 | 1 | 0
CC(=O)Oc1cccc2c1C(=O)C1CC=CC(OC(C)=O)C1C2=O (configuration not stated) | . | 10 | -13 | . | -1 | -9 | . | . | .
O=C(Cc1ccc(Br)cc1)N1CCN(C(=O)c2ccccc2)CC1 | 0 | -2 | 11 | -6 | 7 | 7 | . | . | .
